Series [1] relates to Jurkat. Description: Inhibition of TNF-alpha-induced necroptosis in FADD-deficient human Jurkat T cells. The class given is functional, cell-based. Put shortly: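 FADD-deficient variant of human Jurkat T cells given 10 ng/mL human TNF-α alongside increasing test compound concentrations for 24 h. Viability read by ATP-based assay; EC50 from the concentration series.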
Series [2] can be described thus: Metabolic stability assessed as half life in mouse liver microsomes. The class given is ADME, Microsome. Put shortly:
(§1)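 Pooled mouse liver microsomes (0.5 mg/mL protein) with 3 µM final compound and 1 mM NADPH, sampled at 0, 5, 15, 30, 60 min; no-NADPH incubation as negative control. Methanol quench, LC/MS (N=3) against internal standard; ln peak-area ratio vs time slope gives k, t1/2 = 0.693/k, CLint = V(0.693)/t1/2.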

A short description of series [3]: Intrinsic clearance in mouse liver microsome. The class given is ADME. Particulars: liver microsomes. Put shortly:
as §1

The subject of series [4] is Jurkat. Description: Inhibition of necroptosis in TNF-alpha-induced human Jurkat T cells assessed as cell viability at 30 uM after 24 hrs. Type of series: functional, cell-based. The method in brief: (§2)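 FADD-deficient Jurkat, L929 and mouse adult lung fibroblast cells exposed 24 hr to 10 ng/mL human TNF-α and/or 100 µM zVAD.fmk, with compound at 30 µM. ATP-based viability, normalized to compound-treated cells without necroptotic stimulus (100%); N = 2, standard deviation.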

Series [5] has as its system L929. Description: Inhibition of necroptosis in zVAD-induced mouse L929 cells assessed as cell viability at 30 uM after 24 hrs. The class given is functional, cell-based. The method in brief:
as §2

Series [6] has as its system L929. Description: Inhibition of necroptosis in TNF-alpha-induced mouse L929 cells assessed as cell viability at 30 uM after 24 hrs. The class given is functional, cell-based. Put shortly:
as §2

The next series is filed under the species Mus musculus. Description: Inhibition of necroptosis in zVAD-induced mouse fibroblast assessed as cell viability at 30 uM after 24 hrs. The class given is functional. Put shortly:
as §2

Molecules are shown by their SMILES. The source made the active and inactive calls. No cut-off for these calls is given here.

In the series on Jurkat [1], `Cn1c(C#N)ccc1S(=O)(=O)NCc1c(F)cccc1Cl` showed an EC50 greater than 20 µM. On the same count and under the same terms, the result for `CC(C)n1cc(C#N)cc1C(=O)NCc1c(F)cccc1Cl` reads greater than 20 µM; that for `CCn1c(C#N)ccc1C(=O)NCc1c(F)cccc1Cl`, 1.9 µM; that for `CCCCC(NC(=O)c1cccn1C(C)C)c1c(F)cccc1Cl` (racemic), greater than 20 µM.

For `C[C@H](NC(=O)c1snnc1C1CC1)c1c(F)cccc1Cl`, the half-life in series [2] was determined as 0.542 h. In addition, in series [3], the microsomal CLint turned out to be 42.6 µL/min/mg. For the same compound, the result in the series with Jurkat [4], in the series with L929 [5], in the series with L929 [6] and in the series filed under Mus musculus was Active. `CC(C)n1cccc1C(=O)NCc1c(F)cccc1Cl` yielded an EC50 in the series with Jurkat [1] of 0.44 µM. Still for that read-out and setting: the result for `Cn1cccc1C(=O)NCc1c(F)cccc1Cl` reads 0.9 µM; that for `CC(C)n1c(C#N)ccc1C(=O)NCc1c(F)cccc1Cl`, 1.4 µM; that for `CC(C)n1cccc1C(=O)N[C@@H](C)c1c(F)cccc1Cl`, 0.52 µM. Consider `Cc1ccn(C)c1C(=O)NCc1c(F)cccc1Cl`, for which, in the series with Jurkat [1], the half-maximal effective concentration (EC50) is greater than 20 µM.

`CC(C)n1cccc1C(=O)N[C@H](C)c1c(F)cccc1Cl` had a half-maximal effective concentration (EC50) with Jurkat [1] greater than 20 µM. The same measure, in the same setting: the result for `CC(NC(=O)c1cccn1C(C)C)c1c(F)cccc1Cl` (racemic) reads 2.1 µM; that for `Cn1c(C#N)ccc1C(=O)NCc1c(F)cccc1Cl`, 0.34 µM; that for `Cc1cc[nH]c1C(=O)NCc1c(F)cccc1Cl`, 4.9 µM. Same read-out and setting: the result for `O=C(NCc1c(F)cccc1Cl)c1cccn1Cc1ccccc1` reads greater than 20 µM; that for `CCn1c(Br)ccc1C(=O)NCc1c(F)cccc1Cl`, 2.4 µM; that for `Cn1cc(C#N)cc1C(=O)NCc1c(F)cccc1Cl`, greater than 20 µM.

As to `CN(Cc1c(F)cccc1Cl)C(=O)c1cccn1C`, the 50% effective concentration (EC50) in the series with Jurkat [1] was greater than 20 µM. Still for that read-out and setting: the result for `O=C(NCc1c(F)cccc1Cl)c1ccc[nH]1` reads greater than 20 µM; that for `Cn1c(Cl)ccc1C(=O)NCc1c(F)cccc1Cl`, 0.74 µM. The same measure, in the same setting: the result for `CC(c1ccccc1)n1cccc1C(=O)NCc1c(F)cccc1Cl` (centres undefined) reads greater than 20 µM. `CN1C(=O)C(Cc2c[nH]c3ccccc23)NC1=S` (racemic) [NECROSTATIN]: the midpoint of the response in the series on Jurkat [1], the EC50, lay at 0.05 µM. Also, the outcome in the series with Jurkat [4], in the series on L929 [5], with L929 [6] and in the series listed under Mus musculus was Active. On to `Cc1ccccc1C(=O)NCc1c(F)cccc1Cl`, for which the half-life in series [2] is 3.23 h. Besides, the microsomal CLint in series [3] is 7.13 µL/min/mg. In turn, `Cc1ccn(C(C)C)c1C(=O)NCc1c(F)cccc1Cl` had an EC50 with Jurkat [1] of 7.8 µM.

(Values after ChEMBL document CHEMBL1143090, “Structure-activity relationship and liver microsome stability studies of pyrrole necroptosis inhibitors” (Bioorg Med Chem Lett, 2008).)
